The list is not random: actives were taken first. Their share in the collection is about 1.7%.
Rtt109 Vps75: inhibitors of Candida albicans Rtt109/Vps75 histone acetyltransferase | purified Rtt109/Vps75, ThioGlo CoA-SH fluorescence, 4 h | inhibition, % at 34.9 µM | 0.16% of 330,000 active | AID 540336;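 active = inhibition of at least 50% in every replicate; inconclusive = best replicate reaches 50% inhibition but some replicates fall short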
Target sequence (Q5AAJ8 whole entry, looked up): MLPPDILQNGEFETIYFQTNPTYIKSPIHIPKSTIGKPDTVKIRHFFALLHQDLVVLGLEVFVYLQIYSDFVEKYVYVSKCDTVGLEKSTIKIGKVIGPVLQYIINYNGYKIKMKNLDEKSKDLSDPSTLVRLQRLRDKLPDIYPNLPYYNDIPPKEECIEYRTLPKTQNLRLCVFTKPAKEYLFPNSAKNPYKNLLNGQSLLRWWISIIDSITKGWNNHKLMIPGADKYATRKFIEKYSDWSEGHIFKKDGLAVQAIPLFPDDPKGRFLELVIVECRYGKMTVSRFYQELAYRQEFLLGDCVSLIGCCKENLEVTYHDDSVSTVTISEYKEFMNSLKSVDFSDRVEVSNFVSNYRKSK
PglD inh: blocks C. jejuni PglD acetyltransferase activity; purified PglD enzyme, DTNB colorimetric CoA detection; inhibition, % at 12.5 µM; 0.098% of 360,000 active; AID 602405; in the data active = inhibition above about 16%, passing the limit was not always enough; inconclusive = no clear call, values can overlap the other calls
CSC inhib: cancer stem cell inhibition; cancer stem cell-like cells viability, luminescence; inhibition, % at 7.5 µM; 1.1% of 300,000 active; AID 2717; in the data active = inhibition above about 75%; inconclusive = no clear call, values can overlap the other calls; tested in HMLE shEcad cells
SKKanGAS inh: SKKanGAS growth inhibition | S. pyogenes SKKanGAS, kanamycin growth, BacTiter-Glo, 6 h | inhibition, % at 7.5 µM | 1.3% of 300,000 active | AID 1662;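 active = mean replicate score, as percent of positive control median, at least 50; inconclusive = mean below 50 but one replicate at or above 50; inactive = mean and every replicate below 50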;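 also: strain carries kanamycin resistance gene driven by streptokinase promoter and grows in 40 µg/ml kanamycin; loss of luminescence reflects streptokinase promoter inhibition or plain growth inhibition; 0% = median of DMSO wells and 100% = positive control at its reference dose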
FN deposit inh: fibronectin deposition inhibition; inhibition, % at 12.6 µM; 0.086% of 350,000 active; AH1F fibroblasts, Alexa488-fibronectin deposition fluorescence, overnight; AID 743247;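 active = mean inhibition across replicates of 30% or more, regardless of how many single replicates reach that level; inconclusive = mean under 30% yet at least half of replicates reach 30%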;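 also: positive control wells lacked labelled fibronectin entirely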
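Measured by – fluorescence 485/525 nm · System – AH1F fibroblast monolayer, labelled fibronectin deposition · Amount – 10000 cells per well · Buffer or medium – serum-reduced DMEM (2% serum) · Doses – single dose, pinned · Also added – fluorescent fibronectin at 24 nM final · Schedule – 1 h cell attachment, overnight exposure to compound and label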
PfHsp90 yeast 2: growth inhibition of yeast expressing Plasmodium Hsp90; 0.32% of 310,000 active; S. cerevisiae expressing PfHsp90, BacTiter-Glo ATP, 48 h; yeast lacking PDR1 and PDR3 efflux regulators; inhibition, % at 9.4 µM;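 active = every replicate shows inhibition above about 80%, whatever the replicate mean, limit read from the data; inconclusive = mean inhibition reaches the set limit but some replicate falls short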;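 also: 0% = DMSO neutral controls and 100% = 20 µM radicicol positive controls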
The depositor's hits bear a star; ? = inconclusive; · = no result shown.

SMILES	Rtt109 Vps75	PglD inh	CSC inhib	SKKanGAS inh	FN deposit inh	PfHsp90 yeast 2
COc1cc2cc(Oc3ccc4ccc(=O)oc4c3)c(=O)oc2cc1OC(C)=O	3	-1	6	46	·	-17
COc1ccc(C(=O)N/N=C/c2cc(Br)ccc2O)cc1OC	-4	·	36	86*	-1	-9
N/C(=N\OC(=O)c1ccc2ccccc2c1)c1ccccc1Cl	-7	1	-7	8	·	100*
NNC(=O)CSc1c(-c2ccccc2)c2cc(Cl)ccc2[nH]c1=O	-5	0	-5	1	11	3
C[C@@H](O)C#Cc1ccc([C@H]2[C@@H](CO)N3CCCCN(CC4CCOCC4)C[C@@H]23)cc1	·	-2	·	·	·	·
CCCC(=O)NC(c1ccccc1)c1ccc2cccnc2c1O (centres undefined)	4	7	108*	22	-2	113*
O=C(CCN1CCCCC1)NCC[C@H]1CC[C@H](NC(=O)C2CCOCC2)[C@H](CO)O1	·	-1	·	·	5	·
COc1cccc(-c2nnc(NC(=O)c3ccc(Cl)s3)o2)c1	14	-2	51	96*	-3	-11
CC(C)NC(=O)Nc1ccc2c(c1)C(=O)N([C@H](C)CO)C[C@@H](C)[C@@H](CN(C)C(=O)Nc1ccc3c(c1)OCO3)O2	·	0	·	·	·	·
CCOC(=O)Cn1c(COc2ccccc2OC)[n+](C)c2ccccc21	·	-4	-15	-3	1	·
C=CCNc1nc(Nc2ccc([N+](=O)[O-])cc2)nc(OCC)n1	-4	·	-7	-4	-2	-54
O=C1c2cccc3c([N+](=O)[O-])ccc(c23)C(=O)N1O	-4	-3	29	79*	-4	12
CCCC1=NN2C(=N)/C(=C\c3cc(C)n(-c4cc(C)cc(C)c4)c3C)C(=O)N=C2S1	-4	-14	-3	72*	-8	-17
CCc1ccc(S(=O)(=O)Nc2cc(SCC(=O)O)c(O)c3ccccc23)cc1	-5	·	114*	21	8	-21
C[C@H](CO)N1C[C@H](C)[C@H](CN(C)C(=O)Nc2ccc(C(F)(F)F)cc2)Oc2c(cccc2N(C)C)C1=O	·	3	·	·	·	·
C[C@@H]1CCCCO[C@@H](CN(C)C(=O)CCCN(C)C)[C@H](C)CN([C@H](C)CO)C(=O)c2cc(NC(=O)CCCN(C)C)ccc2O1	·	2	·	·	3	·
O=C(OC[C@H]1O[C@@H](OC(=O)c2cc(O)c(O)c(OC(=O)c3cc(O)c(O)c(O)c3)c2)[C@H](OC(=O)c2cc(O)c(O)c(OC(=O)c3cc(O)c(O)c(O)c3)c2)[C@@H](OC(=O)c2cc(O)c(O)c(OC(=O)c3cc(O)c(O)c(O)c3)c2)[C@@H]1OC(=O)c1cc(O)c(O)c(OC(=O)c2cc(O)c(O)c(O)c2)c1)c1cc(O)c(O)c(OC(=O)c2cc(O)c(O)c(O)c2)c1	·	·	90*	·	·	·
COc1ccc(OCC(=O)NNC(=S)NC(=O)c2ccc([N+](=O)[O-])cc2)cc1	2	-2	24	-2	3	-2
COc1cccc(S(=O)(=O)Nc2ccc3c(c2)[C@@H]2C[C@@H](CC(=O)N4CCCCC4)O[C@H](CO)[C@@H]2O3)c1	·	-1	·	·	·	·
COc1cccc(/C=N/n2c(C3CCCCC3)n[nH]c2=S)c1OC	2	-2	-13	5	-60	-21
Cc1ccc(C(=O)NCc2ccc3c(c2)OCO3)cc1	0	-1	-14	8	1	-1
CC(=O)N(C)C[C@@H]1Oc2ncc(C#Cc3ccncc3)cc2C(=O)N([C@@H](C)CO)C[C@H]1C	·	-3	·	·	-4	·
O=C(N/N=C(\Cc1ncc[nH]1)c1ccccc1)c1cccnc1	12	·	100*	·	4	6
COC(=O)c1ccc(/C=C/C(=O)O)cc1	-3	-3	-16	-9	1	-23
O=C(CCN1C(=O)/C(=C\c2ccccc2)SC1=S)NNC(=O)c1ccccc1O	8	-2	17	51*	-5	-14
SMILES	Rtt109 Vps75	PglD inh	CSC inhib	SKKanGAS inh	FN deposit inh	PfHsp90 yeast 2
Cc1ccc(C(c2cc(Cl)c3cccnc3c2O)N2CCN(C)CC2)cc1 (centres undefined)	13	6	115*	51*	·	107*
O=C1C[C@@](C(=O)NCCN2CCOCC2)(c2ccc([N+](=O)[O-])cc2)[C@@H](c2ccc(CO)cc2)N1CC12CC3CC(CC(C3)C1)C2	·	2	·	·	·	·
CC(C)(C)c1nc(SCC(=O)Nc2nc3c(s2)CCCC3)c2ccccc2n1	3	-1	119*	19	·	-54
CCCNC(=O)C[C@@H]1CC[C@@H]2[C@H](COC[C@@H](O)CN2C(=O)c2cc(Cl)cc(Cl)c2)O1	·	0	·	·	-2	·
O=C(Nc1nnc(-c2cccs2)o1)c1cc(-c2ccccc2)nc2ccccc12	7	4	49	92*	2	-77
COc1cccc(C(=O)/C=C/c2ccc(N3CCCCC3)c([N+](=O)[O-])c2)c1	-1	-1	86*	30	·	-28
